This note sets out measurements from ChEMBL document CHEMBL4613248, “Twelfth-Position Deuteration of Nevirapine Reduces 12-Hydroxy-Nevirapine Formation and Nevirapine-Induced Hepatocyte Death” (J Med Chem, 2020).

Data set [1] can be described thus: Drug level in C57BL/6J mouse primary hepatocytes treated with 10 uM NVP assessed as Cytochrome P450-mediated compound formation incubated for 24 hrs by uHPLC-MS analysis. The data set is classed as ADME, cell-based. The essentials: (§1)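 Fresh hepatocytes from male C57BL/6J mice (8–13 weeks), ≥85% viable on plating, adhered overnight, then given fresh medium with compound (final 0.1% DMSO vehicle) for 24 h in 12-well format. Culture medium deproteinized with acetonitrile (final 50%), dried, reconstituted in methanol; monooxygenated metabolites (2-, 3-, 12-OH) measured by uHPLC-MS/MS on Orbitrap. Four experimental replicates.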

Data set [2] is described as follows: Drug level in C57BL/6J mouse primary hepatocytes treated with 10 uM 2-D3NVP assessed as Cytochrome P450-mediated compound formation incubated for 24 hrs by uHPLC-MS analysis. In kind it is ADME, cell-based. Particulars: in the assay text read “12-D3NVP” for “2-D3NVP”. The method, boiled down: as §1
The test system of data set [3] is Cytochrome P450. In words: Drug level in human primary hepatocytes treated with 10 uM NVP assessed as Cytochrome P450-mediated compound formation incubated for 24 hrs by uHPLC-MS analysis. The data set is classed as ADME, cell-based. The method, boiled down:
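Cryoplateable pooled human hepatocytes (10 mixed-sex donors per lot, three lots), ≥90% viable on plating, adhered overnight, then dosed in fresh InVitroGRO CP medium with antibiotics (vehicle 0.1% DMSO) for 24 h, 12-well format. Medium extracted by acetonitrile precipitation (final 50%), dried, reconstituted in methanol; 2-, 3- and 12-OH metabolites quantified by uHPLC-MS/MS on Orbitrap.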

Data set [4] can be described thus: Plasma concentration in human. The data set is classed as ADME, cell-free.
Data set [5] in a line: Drug metabolism in C57BL/6J mouse primary hepatocytes assessed as O-GlucNVP metabolite formation at 10 uM incubated for 24 hrs by uHPLC-MS analysis. In kind it is ADME, cell-based, Hepatocyte. The essentials:
(§2)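 Fresh hepatocytes from male C57BL/6J mice (8–13 weeks), adhered overnight, then 10 μM substrate or vehicle (0.1% DMSO) for 24 h. Medium extracted with acetonitrile (50% final), dried, reconstituted in methanol; uHPLC-Orbitrap targeted SIM plus PRM (monooxygenated metabolites) or high-resolution ions (O-glucuronides, 459.1510/462.1700 ±5 ppm); four experimental replicates.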

A short description of data set [6]: Drug metabolism in C57BL/6J mouse primary hepatocytes assessed as Cytochrome P450-mediated formation of 8-OHNVP at 10 uM incubated for 24 hrs by uHPLC-MS analysis. The data set is classed as ADME, cell-based. The essentials: as §2
Another data set relates to Hepatocyte. In words: Toxicity in C57BL/6J mouse primary hepatocytes assessed as reduction in cell viability by measuring EtBr-positive cell nuclei level at 400 uM incubated for 8 hrs by EtBr/AcrO staining based assay (reference value: 19%). The essentials: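 Fresh male C57BL/6J mouse hepatocytes on collagen-coated coverslips, 400 μM compound or vehicle (0.2% DMSO) for 8 h; 10 μM staurosporine as positive control. Ethidium bromide/acridine orange costaining, imaging, percentage of EtBr-positive nuclei scored as dead cells; unpaired two-tailed t test.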

Data set [7] relates to Cytochrome P450. In words: Drug metabolism in human liver microsomes assessed as Cytochrome P450-mediated formation of 3-OHNVP formation at 5 to 400 uM in presence of NADPH regenerating reagents by uHPLC-MS/MS analysis. In kind it is ADME. The essentials: (§3)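 Pooled human liver microsomes (2.5 mg/mL) with NADPH-regenerating system, substrate 5–400 μM, 30 min at 37 °C, 0.1% DMSO (0.2% at 400 μM); 2- and 3-OH metabolites by uHPLC-MS/MS Orbitrap; three replicates, mean ± SD.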
A general note: Liver microsomes are vesicles of endoplasmic reticulum, rich in cytochrome P450 enzymes.

Data set [8] concerns Cytochrome P450. As to the kind of experiment: Drug metabolism in human primary hepatocytes assessed as Cytochrome P450-mediated formation of 2-OHNVP at 10 uM incubated for 24 to 48 hrs by uHPLC-MS analysis. In kind it is ADME, cell-based. The essentials:
(§4)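 Cryoplateable pooled human hepatocytes (10 mixed-sex donors per pool, three lots), adhered overnight, then 10 μM substrate or vehicle (0.1% DMSO) for 24 or 48 h in InVitroGRO CP medium. Medium extracted with 50% acetonitrile, dried, reconstituted in methanol; uHPLC-Orbitrap MS/MS for monooxygenated metabolites, high-resolution MS for O-glucuronide.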

A short description of data set [9]: Drug metabolism in C57BL/6J mouse primary hepatocytes assessed as Cytochrome P450-mediated formation of 12-OHNVP at 10 uM incubated for 24 hrs by uHPLC-MS analysis. In kind it is ADME, cell-based. The essentials: as §2
Data set [10] is described as follows: Drug metabolism in C57BL/6J mouse primary hepatocytes assessed as Cytochrome P450-mediated formation of 2-OHNVP at 10 uM incubated for 24 hrs by uHPLC-MS analysis. In kind it is ADME, cell-based. The method, boiled down:
as §2

Data set [11] is described as follows: Drug metabolism in human primary hepatocytes assessed as O-GlucNVP metabolite formation at 10 uM incubated for 24 hrs by uHPLC-MS analysis. The data set is classed as ADME, cell-based, Hepatocyte. The essentials:
as §4

The nature of data set [12]: Drug metabolism in human assessed as formation of 12-OH-NVP. In kind it is ADME.
A short description of data set [13]: Drug metabolism in C57BL/6J mouse primary hepatocytes assessed as 12-O-GlucD2NVP metabolite formation at 10 uM incubated for 24 hrs by uHPLC-MS analysis. In kind it is ADME, cell-based, Hepatocyte. The essentials: as §2
The subject of data set [14] is Cytochrome P450. As to the kind of experiment: Drug metabolism in human liver microsomes assessed as Cytochrome P450-mediated formation of 2-OHNVP formation at 5 to 400 uM in presence of NADPH regenerating reagents by uHPLC-MS/MS analysis. In kind it is ADME. The method, boiled down:
as §3

The nature of data set [15]: Drug metabolism in C57BL/6J mouse primary hepatocytes assessed as Cytochrome P450-mediated formation of 3-OHNVP at 10 uM incubated for 24 hrs by uHPLC-MS analysis. The data set is classed as ADME, cell-based. The method, boiled down: as §2
Data set [16] concerns Cytochrome P450. In words: Drug metabolism in human liver microsomes assessed as Cytochrome P450-mediated formation of 12-OHNVP by measuring Kcat/Km ratio in presence of NADPH regenerating reagents by uHPLC-MS/MS analysis. The essentials: (§5)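 Pooled human liver microsomes (2.5 mg/mL) in potassium phosphate; substrate (1–400 μM) prewarmed 5 min at 37 °C with NADPH-regenerating system, started with microsomes, 30 min at 37 °C. 12-OH product quantified by uHPLC-MS/MS Orbitrap against 12-OHNVP standard curve made in microsomes without NADPH. Kcat/Km taken as slope of linear rate vs substrate fit at nonsaturating 0–50 μM.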

In data set [17] the test system is Cytochrome P450. As to the kind of experiment: Drug metabolism in human liver microsomes assessed as Cytochrome P450-mediated formation of 12-OHNVP at 1 to 400 uM in presence of NADPH regenerating reagents by uHPLC-MS/MS analysis. The data set is classed as ADME. The essentials:
as §5

Data set [18] has as its system Cytochrome P450. As to the kind of experiment: Drug metabolism in human primary hepatocytes assessed as Cytochrome P450-mediated formation of 3-OHNVP at 10 uM incubated for 24 to 48 hrs by uHPLC-MS analysis. The data set is classed as ADME, cell-based. The method, boiled down: as §4

With `O=C1Nc2c(CO)ccnc2N(C2CC2)c2ncccc21`, the Drug uptake result in data set [1] is reported as “Metabolite_Detected”.
`[2H]C([2H])([2H])c1c(O)cnc2c1NC(=O)c1cccnc1N2C1CC1`: the Drug uptake entry in data set [2] is on record as “Metabolite_Detected”.
Turning to `Cc1c(O)cnc2c1NC(=O)c1cccnc1N2C1CC1`, the Drug uptake result (in [1]; in the data set with Cytochrome P450 [3]) was “Metabolite_Detected” each time.
As to `[2H]C([2H])([2H])c1cc(O)nc2c1NC(=O)c1cccnc1N2C1CC1`, the Drug uptake result in [2] is given as “Metabolite_Detected”.
As for `[2H]C([2H])(O)c1ccnc2c1NC(=O)c1cccnc1N2C1CC1`, the Drug uptake entry in data set [2] is given as “Metabolite_Detected”.
With `Cc1cc(O)nc2c1NC(=O)c1cccnc1N2C1CC1`, the Drug uptake result (in data set [1]; in the data set with Cytochrome P450 [3]) was “Metabolite_Detected” each time.
`Cc1ccnc2c1NC(=O)c1cccnc1N2C1CC1` [NEVIRAPINE]: in data set [4], the concentration came out at 16 µM. Moreover, the Drug metabolism entry in [5] is listed as “Metabolite_Detected”; in data set [6] it was “Metabolite_Notdetected”; in the data set with Cytochrome P450 [7], “Metabolite_Detected”; with Cytochrome P450 [8] it was “Metabolite_Detected”; in [9] it was “Metabolite_Detected”; in [10], “Metabolite_Detected”. For the same compound, the Drug metabolism result in [11] was “Metabolite_Detected”; in data set [12], 1.3 µM; in data set [13], “Metabolite_Notdetected”; in the data set with Cytochrome P450 [14], “Metabolite_Detected”; in [15], “Metabolite_Detected”; with Cytochrome P450 [17], “Metabolite_Detected”. Moreover, in the data set on Cytochrome P450 [18], the Drug metabolism result is “Metabolite_Detected”. In addition, in the data set with Hepatocyte, the Activity was 52.6%. Further, in the data set on Cytochrome P450 [16], the Kcat/Km is 1.4 M⁻¹ s⁻¹.
